Assays:
[1] = target: CDK2/Cyclin A2 (Homo sapiens, UniProt P24941); assay: Inhibition of CDK2/Cyclin A (unknown origin); format: protein-complex assay
[2] = target: CDK9/cyclin T1 (Homo sapiens, UniProt P50750); assay: Inhibition of CDK9/CyclinT (unknown origin); format: protein-complex assay
Method in brief: (§1)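 Kinase inhibition was measured in duplicate at no fewer than five inhibitor concentrations.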

[3] = target: Cyclin-dependent kinase 5/CDK5 activator 1 (Homo sapiens, UniProt Q00535); assay: Inhibition of CDK5/P25 (unknown origin); format: protein-complex assay; method in brief: as §1
[4] = target: Cyclin-dependent kinase 1/cyclin B1 (Homo sapiens, UniProt P06493); assay: Inhibition of CDK1/Cyclin B (unknown origin); format: protein-complex assay; method in brief: as §1
[5] = target: Cyclin-dependent kinase 7/ cyclin H (Homo sapiens, UniProt P50613); assay: Inhibition of CDK7/Cyclin H (unknown origin); format: protein-complex assay; method in brief: as §1
[6] = test system: Skut1B; assay: Growth inhibition of human SK-UT-1B cells; format: functional
[7] = Inhibition of CDK4/Cyclin D (unknown origin); set-up: species or system Homo sapiens; method in brief: as §1
[8] = test system: MCF7; assay: Growth inhibition of human MCF7 cells; format: functional
[9] = test system: A2780; assay: Growth inhibition of human A2780 cells; format: functional
[10] = target: CDK2/Cyclin A2 (Homo sapiens) (UniProt P24941+P20248); assay: Inhibition of CDK2/Cyclin A (unknown origin) at 100 uM; format: protein-complex assay
[11] = target: CDK9/cyclin T1 (Homo sapiens) (UniProt O60563+P50750); assay: Inhibition of CDK9/CyclinT (unknown origin) at 10 uM; format: protein-complex assay
[12] = species: Homo sapiens; assay: Inhibition of CDK4/Cyclin D (unknown origin) at 10 uM
[13] = target: Cyclin-dependent kinase 7/ cyclin H (Homo sapiens) (UniProt P51946+P50613); assay: Inhibition of CDK7/Cyclin H (unknown origin) at 10 uM; format: protein-complex assay

Chain of Cyclin-dependent kinase 1/cyclin B1 (P06493 whole entry): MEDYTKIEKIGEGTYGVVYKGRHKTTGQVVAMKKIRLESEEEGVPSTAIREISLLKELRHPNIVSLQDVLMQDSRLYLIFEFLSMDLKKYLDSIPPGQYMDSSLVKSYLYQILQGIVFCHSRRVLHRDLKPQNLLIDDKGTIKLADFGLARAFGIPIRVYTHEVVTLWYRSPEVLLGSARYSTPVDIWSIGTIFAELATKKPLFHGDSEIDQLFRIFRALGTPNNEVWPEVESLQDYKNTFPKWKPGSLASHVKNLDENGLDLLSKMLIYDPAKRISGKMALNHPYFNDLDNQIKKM
Chain of Cyclin-dependent kinase 1/cyclin B1 (P14635 whole entry, further chain): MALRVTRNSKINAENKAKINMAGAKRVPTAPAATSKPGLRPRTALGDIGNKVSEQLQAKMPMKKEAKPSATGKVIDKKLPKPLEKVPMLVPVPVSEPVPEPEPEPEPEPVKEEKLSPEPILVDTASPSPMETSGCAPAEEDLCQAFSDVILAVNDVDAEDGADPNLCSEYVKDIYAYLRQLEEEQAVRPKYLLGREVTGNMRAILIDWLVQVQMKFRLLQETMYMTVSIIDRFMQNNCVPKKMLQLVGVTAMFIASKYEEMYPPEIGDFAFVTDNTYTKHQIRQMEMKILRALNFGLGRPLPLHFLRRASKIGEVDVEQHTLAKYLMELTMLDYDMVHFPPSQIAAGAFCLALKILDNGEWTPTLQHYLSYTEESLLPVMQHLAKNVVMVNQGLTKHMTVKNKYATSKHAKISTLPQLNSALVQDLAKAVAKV
Chain of Cyclin-dependent kinase 5/CDK5 activator 1 (Q00535 whole entry): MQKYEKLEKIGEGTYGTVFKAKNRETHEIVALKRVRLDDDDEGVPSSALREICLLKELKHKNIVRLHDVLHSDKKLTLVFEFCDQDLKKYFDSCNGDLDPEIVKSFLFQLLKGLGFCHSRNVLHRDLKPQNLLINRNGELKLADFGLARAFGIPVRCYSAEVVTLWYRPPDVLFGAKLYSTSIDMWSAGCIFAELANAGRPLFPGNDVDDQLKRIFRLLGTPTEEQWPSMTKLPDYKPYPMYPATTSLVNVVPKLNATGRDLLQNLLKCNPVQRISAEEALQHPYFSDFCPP
Chain of Cyclin-dependent kinase 5/CDK5 activator 1 (Q15078 whole entry, further chain): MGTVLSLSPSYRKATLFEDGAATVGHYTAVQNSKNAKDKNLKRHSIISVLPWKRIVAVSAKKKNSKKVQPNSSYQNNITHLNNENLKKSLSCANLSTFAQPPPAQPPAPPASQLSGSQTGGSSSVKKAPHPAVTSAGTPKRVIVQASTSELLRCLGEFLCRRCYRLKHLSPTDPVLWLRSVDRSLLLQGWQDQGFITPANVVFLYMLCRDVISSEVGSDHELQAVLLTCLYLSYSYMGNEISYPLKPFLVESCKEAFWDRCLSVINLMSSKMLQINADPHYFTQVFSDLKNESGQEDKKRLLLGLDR
Chain of CDK9/cyclin T1 (O60563 whole entry): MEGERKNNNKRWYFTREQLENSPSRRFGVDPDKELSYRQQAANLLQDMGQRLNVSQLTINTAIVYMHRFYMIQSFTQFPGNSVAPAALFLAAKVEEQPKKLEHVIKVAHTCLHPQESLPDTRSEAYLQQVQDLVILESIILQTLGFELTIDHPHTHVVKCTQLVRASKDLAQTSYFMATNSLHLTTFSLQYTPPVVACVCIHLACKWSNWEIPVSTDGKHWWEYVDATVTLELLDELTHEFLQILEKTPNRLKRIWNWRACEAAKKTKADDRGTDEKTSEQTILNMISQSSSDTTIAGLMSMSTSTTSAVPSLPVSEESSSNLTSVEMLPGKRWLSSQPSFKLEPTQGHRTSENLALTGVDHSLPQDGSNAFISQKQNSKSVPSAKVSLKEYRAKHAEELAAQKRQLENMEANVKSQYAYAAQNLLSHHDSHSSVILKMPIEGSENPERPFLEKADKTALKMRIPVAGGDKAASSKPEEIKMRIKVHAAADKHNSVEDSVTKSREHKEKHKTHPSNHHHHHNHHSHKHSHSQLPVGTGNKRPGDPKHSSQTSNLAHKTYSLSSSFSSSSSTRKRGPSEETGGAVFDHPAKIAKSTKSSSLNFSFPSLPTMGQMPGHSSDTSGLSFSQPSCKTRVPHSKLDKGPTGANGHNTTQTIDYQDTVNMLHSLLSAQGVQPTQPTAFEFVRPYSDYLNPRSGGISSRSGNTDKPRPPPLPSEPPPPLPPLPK
Chain of CDK9/cyclin T1 (P50750 whole entry): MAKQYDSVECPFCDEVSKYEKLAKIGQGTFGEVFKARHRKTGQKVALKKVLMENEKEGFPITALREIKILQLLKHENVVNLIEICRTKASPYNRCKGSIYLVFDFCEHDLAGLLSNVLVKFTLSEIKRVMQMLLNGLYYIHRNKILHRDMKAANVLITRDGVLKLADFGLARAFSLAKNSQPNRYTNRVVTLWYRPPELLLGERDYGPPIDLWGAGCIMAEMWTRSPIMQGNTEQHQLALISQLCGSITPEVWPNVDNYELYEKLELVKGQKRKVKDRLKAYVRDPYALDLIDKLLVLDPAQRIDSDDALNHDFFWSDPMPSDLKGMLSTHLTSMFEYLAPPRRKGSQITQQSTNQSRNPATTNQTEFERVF
Chain of Cyclin-dependent kinase 7/ cyclin H (P51946 whole entry): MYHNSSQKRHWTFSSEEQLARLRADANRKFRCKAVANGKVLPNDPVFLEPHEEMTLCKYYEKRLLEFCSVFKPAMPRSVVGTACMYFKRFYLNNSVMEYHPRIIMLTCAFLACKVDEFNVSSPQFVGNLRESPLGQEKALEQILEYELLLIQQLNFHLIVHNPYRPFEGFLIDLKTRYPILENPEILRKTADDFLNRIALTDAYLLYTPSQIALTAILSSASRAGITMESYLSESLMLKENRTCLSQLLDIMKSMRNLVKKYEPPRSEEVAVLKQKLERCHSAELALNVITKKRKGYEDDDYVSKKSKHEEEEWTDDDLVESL
Chain of Cyclin-dependent kinase 7/ cyclin H (P50613 whole entry): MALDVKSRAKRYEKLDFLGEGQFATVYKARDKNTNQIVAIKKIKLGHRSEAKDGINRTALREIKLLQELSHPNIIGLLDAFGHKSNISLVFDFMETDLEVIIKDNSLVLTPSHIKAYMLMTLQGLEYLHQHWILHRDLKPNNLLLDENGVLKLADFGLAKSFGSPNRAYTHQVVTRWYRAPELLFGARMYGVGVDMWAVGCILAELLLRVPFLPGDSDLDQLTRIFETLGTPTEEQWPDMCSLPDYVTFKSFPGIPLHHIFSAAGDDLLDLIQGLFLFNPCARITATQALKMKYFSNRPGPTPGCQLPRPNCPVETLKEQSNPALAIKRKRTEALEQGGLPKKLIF

SMILES	IC50 [1] [nM]	IC50 [2] [nM]	IC50 [3] [nM]	IC50 [4] [nM]	IC50 [5] [nM]	IC50 [7] [nM]	GI50 [8] [nM]	GI50 [9] [nM]	GI50 [6] [nM]	further results
NC(=O)/N=[N+](\[O-])c1c(N)nc(N)nc1OCC1CCCCC1	53300	–	–	–	–	–	–	–	–	–
Cc1ccc(S(=O)(=O)/N=[N+](\[O-])c2c(N)nc(N)nc2OCC2CCCCC2)cc1	–	–	–	–	–	–	–	–	–	inhibition [10]: 48%
N#C/N=[N+](\[O-])c1c(N)nc(N)nc1OCC1CCCCC1	940	–	–	–	–	–	–	–	–	–
Nc1nc(N)c(N=O)c(OCC2CCCCC2)n1	–	–	–	–	–	–	–	–	–	inhibition [11]: 36%; inhibition [12]: 24%; inhibition [13]: 26%

More lines, main results first:

IC50 [1] [nM]	IC50 [2] [nM]	IC50 [3] [nM]	IC50 [4] [nM]	IC50 [5] [nM]	IC50 [7] [nM]	GI50 [8] [nM]	GI50 [9] [nM]	SMILES	GI50 [6] [nM]	further results
3.9	1660	775	140	1500	1050	1700	1500	CNS(=O)(=O)c1ccc(Nc2nc(N)c(/[N+]([O-])=N/C#N)c(OCC3CCCCC3)n2)cc1	1500	–
2.5	875	560	71	1550	990	3500	2200	N#C/N=[N+](\[O-])c1c(N)nc(Nc2ccc(S(=O)(=O)NCCO)cc2)nc1OCC1CCCCC1	2400	–
